IC50 data for five molecules are collected here from ChEMBL document CHEMBL1148895, “New cytotoxic cyclic peptides and dianthramide from Dianthus superbus” (J Nat Prod, 2004).

One assay relates to HepG2. The assay is described as follows: Cytotoxicity against human HepG2 cells after 3 days by MTT assay. Type of assay: functional, cell-based. Particulars: HepG2, 72 h. In outline:
(§1)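 Freshly trypsinized cells were seeded at 5000-10 000 per well, with compounds added from a DMSO-diluted stock. After 3 days of culture, attached cells were incubated with MTT (0.5 mg/mL) for 1 h and then solubilized in DMSO. Absorbance was read at 550 nm.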
A general note: Formazan colour is commonly taken as a measure of viable cells.

The next assay deals with A549. As to the kind of experiment: Cytotoxicity against human A549 cells after 3 days by MTT assay. Type of assay: functional, cell-based. Particulars: A549, 72 h. In outline:
as §1

In another assay the test system is MCF7. The assay is described as follows: Cytotoxicity against human MCF7 cells after 3 days by MTT assay. Format: functional, cell-based. The settings on record: MCF7, 72 h. In outline: (§2)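 Freshly trypsinized cells were seeded at 5000-10 000 per well, with compounds added from a DMSO-diluted stock. After 3 days of culture, attached cells were incubated with MTT (0.5 mg/mL) for 1 h and then solubilized in DMSO. Absorbance was read at 550 nm. IC50 is the concentration that reduced cell growth by 50%.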

The subject of a further assay is MDA-MB-231. As to the kind of experiment: Cytotoxicity against human MDA-MB-231 cells after 3 days by MTT assay. Type of assay: functional, cell-based. The settings on record: MDA-MB-231, 72 h. The gist of the method:
as §2

Assay [1] is described as follows: Cytotoxicity against human Hep3B cells after 3 days by MTT assay. Type of assay: functional, cell-based, Hep 3B2. The settings on record: 72 h. The gist of the method:
as §2

In brackets after ≈: the same amount, converted by molar mass. Residues, ends and D or L forms follow the SMILES beside them.

For orientation: IC50 means the concentration at which inhibition is half-maximal. Lower therefore signals greater potency in that assay. As for `CC[C@H](C)[C@@H]1NC(=O)[C@@H]2CCCN2C(=O)[C@@H]2CCCN2C(=O)[C@H](CC(C)C)NC(=O)[C@H](CO)NC(=O)CNC(=O)[C@H](Cc2ccccc2)NC1=O` (cyclo(FGSLPPI)), the IC50 (with HepG2; in the assay with A549; in the assay with MCF7; in the assay on MDA-MB-231; in assay [1]) was above 20 µg/mL in each case.

Consider `CC[C@H](C)[C@@H]1NC(=O)[C@@H]2CCCN2C(=O)CNC(=O)[C@H](C(C)C)NC(=O)[C@H](Cc2ccccc2)NC(=O)[C@H](CO)NC1=O` (cyclo(FVGPIS)), for which the IC50 is 2.37 µg/mL (≈ 3.95 µM) in the assay on HepG2; above 20 µg/mL in the assay on A549; above 20 µg/mL with MCF7; above 20 µg/mL with MDA-MB-231; above 20 µg/mL in assay [1].

Turning to `CC[C@H](C)[C@@H]1NC(=O)[C@H](C(C)C)NC(=O)[C@H](Cc2ccc(O)cc2)NC(=O)[C@H](Cc2ccccc2)NC(=O)[C@@H]2CCCN2C(=O)CNC1=O` (cyclo(FYVIGP)), the IC50 in the assay on HepG2 was 17.2 µg/mL (≈ 25.4 µM); in the assay with A549 it was above 20 µg/mL; in the assay on MCF7, above 20 µg/mL; in the assay on MDA-MB-231, above 20 µg/mL; in assay [1], above 20 µg/mL.

Consider `COC(=O)c1ccc(OC)cc1NC(=O)c1ccccc1O` [4-METHOXYDIANTHRAMIDE B], for which the IC50 in the assay on HepG2 was 4.08 µg/mL (≈ 13.5 µM); with A549, above 20 µg/mL; in the assay on MCF7 it was above 20 µg/mL; with MDA-MB-231, above 20 µg/mL; in assay [1] it was 16 µg/mL (≈ 53.2 µM).

Regarding `COc1cccc2c1C(=O)c1c(O)c3c(c(O)c1C2=O)C[C@@](O)(C(=O)CO)C[C@@H]3O[C@H]1C[C@H](N)[C@H](O)[C@H](C)O1` [DOXORUBICIN], the results for the IC50 (with MCF7; in the assay with MDA-MB-231; in assay [1]) were 1.21 µg/mL (≈ 2.23 µM), 0.73 µg/mL (≈ 1.34 µM) and 0.31 µg/mL (≈ 0.57 µM), respectively.
